Measured values reported in ChEMBL document CHEMBL2331476, “A novel semisynthetic flavonoid 7-O-galloyltaxifolin upregulates heme oxygenase-1 in RAW264.7 cells via MAPK/Nrf2 pathway” (J Med Chem, 2013).
Active and inactive are the calls of the source. No cut-off for these calls is given here.

Experiments:
[1] = biological target: T1, Nuclear factor erythroid 2-related factor 2 (Mus musculus) (UniProt Q60795); assay: Activation of Nrf2 in mouse RAW264.7 cells assessed as upregulation of HO1 protein expression at 50 uM after 6 hrs by Western blotting analysis; type: cell-based
T1 sequence (whole entry): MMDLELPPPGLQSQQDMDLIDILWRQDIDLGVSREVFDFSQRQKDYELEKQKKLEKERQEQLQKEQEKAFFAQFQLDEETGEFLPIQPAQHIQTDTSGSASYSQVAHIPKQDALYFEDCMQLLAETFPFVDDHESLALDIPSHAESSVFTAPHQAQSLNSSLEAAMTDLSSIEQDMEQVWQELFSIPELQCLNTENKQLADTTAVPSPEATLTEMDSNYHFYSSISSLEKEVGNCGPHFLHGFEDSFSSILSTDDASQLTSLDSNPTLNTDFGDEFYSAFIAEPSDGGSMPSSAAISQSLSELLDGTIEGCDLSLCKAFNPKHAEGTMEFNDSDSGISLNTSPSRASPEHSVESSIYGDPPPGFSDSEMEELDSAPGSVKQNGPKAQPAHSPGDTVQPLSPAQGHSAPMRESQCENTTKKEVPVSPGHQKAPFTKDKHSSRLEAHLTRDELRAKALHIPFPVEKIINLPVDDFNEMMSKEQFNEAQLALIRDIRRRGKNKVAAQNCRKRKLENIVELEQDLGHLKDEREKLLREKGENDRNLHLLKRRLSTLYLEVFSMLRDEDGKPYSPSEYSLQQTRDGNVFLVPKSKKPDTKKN
Outline: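 HO-1 protein in whole-cell lysates (20 μg/lane) of serum-starved RAW264.7 cells after 6 h at 10-50 μM or 50 μM for 1-6 h in serum-free medium, 0.1% DMSO control. Chemiluminescent Western blot; HO-1 densitometry normalized to actin, mean of three experiments.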

[2] = biological target: T1, Nuclear factor erythroid 2-related factor 2 (Mus musculus); assay: Activation of Nrf2 in mouse RAW264.7 cells assessed as upregulation of Hmox1 gene expression at 10 to 50 uM after 6 hrs by real-time PCR analysis relative to GAPDH mRNA expression; type: cell-based
Outline: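 RAW264.7 cells treated 6 h in serum-free medium, 0.1% DMSO control. Total RNA (2 μg) reverse transcribed; TaqMan qPCR for Hmox1 and Gapdh, 40 cycles. Relative expression by 2^−ΔΔCT, normalized to Gapdh; mean ± SD of three experiments.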

[3] = test system: RAW264.7; assay: Cytotoxicity against mouse RAW264.7 cells assessed as decreased cell viability at 50 uM after 6 hrs by MTT assay; type: cell-based; details: raw264.7, 6 h
Outline: (§1)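 Serum-starved RAW264.7 cells exposed 6 h at 10 or 50 μM; 0.1% DMSO control (100% viability), 1.5% Triton X-100 positive control. Cells washed and incubated 2 h at 37 °C with 0.5 mg/mL MTT in serum-free medium. Formazan dissolved in DMSO, A540 read, viability relative to DMSO-treated cells.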

[4] = test system: RAW264.7; assay: Cytotoxicity against mouse RAW264.7 cells assessed as decreased cell viability at 10 uM after 6 hrs by MTT assay; type: cell-based; details: raw264.7, 6 h; outline: as §1
[5] = biological target: MAP kinase p38 (Homo sapiens) (UniProt O15264+Q15759+Q16539+P53778); assay: Activation of p38MAPK in mouse RAW264.7 cells assessed as phosphorylation at Thr180/Tyr182 at 5 uM after 30 mins by Western blotting analysis; type: cell-based
Outline: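 Serum-starved RAW264.7 cells were treated 30 min with 5 μM anisomycin in serum-free medium. Whole-cell lysate was made in Tris/NaCl/SDS/NP-40/Triton buffer with phosphatase and protease inhibitors, pH 7.4, and 35 μg/lane run on 10% SDS-PAGE. Blots were probed for p38 dually phosphorylated at Thr180/Tyr182 versus total p38, with chemiluminescent detection.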

[6] = test system: RAW264.7; assay: Drug uptake in mouse RAW264.7 cells measured per 10^6 cells at 50 uM after 3 hrs; type: ADME, cell-based; details: raw264.7, 3 h
Outline: (§2)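 Cells given 50 μM for up to 6 h, then scraped, washed twice in PBS and sonicated in methanol with 5% acetic acid. Supernatant analysed by UPLC on a phenyl column (water/1% acetic acid/methanol to methanol gradient, 35 °C) with negative ESI-QqTOF MS. Contents expressed as nmol per 10⁶ cells.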

[7] = biological target: T1, Nuclear factor erythroid 2-related factor 2 (Mus musculus); assay: Activation of Nrf2 in mouse RAW264.7 cells assessed as cytosolic accumulation at 50 uM after 3 hrs by Western blotting analysis; type: cell-based
Outline: (§3)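 RAW264.7 cells (passage 5−25) seeded at 1 × 10⁵ cells/cm², switched to serum-free medium after 8 h, left overnight, then treated 3 h in serum-free medium; 0.1% DMSO vehicle control. Cells were swollen in hypotonic HEPES/NP-40 buffer for the cytosolic fraction and nuclei extracted in high-salt buffer. Blots loaded 30 μg/lane, Nrf2 densitometry normalized to actin, mean of three experiments.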

[8] = biological target: T1, Nuclear factor erythroid 2-related factor 2 (Mus musculus); assay: Activation of Nrf2 in mouse RAW264.7 cells assessed as nuclear accumulation at 50 uM after 3 hrs by Western blotting analysis; type: cell-based; outline: as §3
[9] = biological target: T1, Nuclear factor erythroid 2-related factor 2 (Mus musculus); assay: Activation of Nrf2 in mouse RAW264.7 cells assessed as upregulation of Hmox1 gene expression at 50 uM after 6 hrs by real-time PCR analysis relative to GAPDH mRNA expression; type: cell-based
Outline: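 Serum-starved RAW264.7 cells were exposed for 6 h in serum-free medium against a 0.1% DMSO control. Total RNA (2 μg) was reverse-transcribed, then TaqMan qPCR run for Hmox1 and Gapdh over 40 cycles. Crossing points were taken by second-derivative maximum, and fold change calculated by the 2^−ΔΔCT method normalized to Gapdh. Mean ± SD of three experiments.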

[10] = test system: RAW264.7; assay: Stability in mouse RAW264.7 cells assessed as gallic acid level at 50 uM after 6 hrs by HPLC/MS analysis; type: ADME, cell-based; details: raw264.7, 6 h
[11] = test system: RAW264.7; assay: Drug uptake in mouse RAW264.7 cells measured per 10^6 cells at 50 uM after 6 hrs; type: ADME, cell-based; details: raw264.7, 6 h; outline: as §2
[12] = test system: RAW264.7; assay: Drug uptake in mouse RAW264.7 cells at 50 uM after 10 mins; type: ADME, cell-based; details: raw264.7, 10 min; outline: as §2

In the case of `O=C1c2c(O)cc(O)cc2O[C@H](c2ccc(O)c(O)c2)[C@H]1O` [(+)-TAXIFOLIN], the fold change (FC) [1] is reported as 1, the Activity [2] is reported as “inactive” and the Activity [3] is reported as “Non-toxic”. The Activity [4] was “Non-toxic”.
For `COc1ccc(C[C@H]2NC[C@H](O)[C@H]2OC(C)=O)cc1`, the Activity [5] was “Active”.
In the case of `O=C(Oc1cc(O)c2c(=O)c(O)c(-c3ccc(O)c(O)c3)oc2c1)c1cc(O)c(O)c(O)c1`, the Drug uptake [6] is reported as 8.08 nmol.
`O=c1c(O)c(-c2ccc(O)c(O)c2)oc2cc(O)cc(O)c12` [QUERCETIN] was tested, and the Activity [7] was “Active”, the Activity [8] was “Active” and the fold change (FC) [1] was 1.9. The fold change (FC) [9] was 4.3, the Activity [3] was “Non-toxic” and the Activity [4] was “Non-toxic”.
In the case of `O=c1c(O[C@@H]2O[C@H](CO)[C@@H](O)[C@H](O)[C@H]2O)c(-c2ccc(O)c(O)c2)oc2cc(O)cc(O)c12` [ISOQUERCETIN], the fold change (FC) [1] is reported as 1, the Activity [2] is reported as “inactive” and the Activity [3] is reported as “Non-toxic”. For the same compound, the Activity [4] was “Non-toxic”.
In the case of `O=C(Oc1c(-c2ccc(O)c(O)c2)oc2cc(O)cc(O)c2c1=O)c1cc(O)c(O)c(O)c1`, the fold change (FC) [1] is reported as 0.9, the Activity [2] is reported as “inactive” and the Stability [10] is reported as “Stable”. The Drug uptake [11] was 1.8 nmol, the Drug uptake [6] was 1.75 nmol and the Drug uptake [12] was 85%. For the same compound, the Activity [3] was 79%.
`O=C(O)c1cc(O)c(O)c(O)c1` [GALLIC ACID] showed a fold change (FC) [1] of 1.5, a fold change (FC) [9] of 1.5 and an Activity [3] of 76%.
